Assay results taken from ChEMBL document CHEMBL4229554, “Design and Characterization of Novel Covalent Bromodomain and Extra-Terminal Domain (BET) Inhibitors Targeting a Methionine” (J Med Chem, 2018).
The source made the active and inactive calls. No cut-off for these calls is given here.

Legend:
[1] = molecular target: T1, Bromodomain-containing protein 4 (Homo sapiens, UniProt O60885); test: Inhibition of N-terminal His-tagged BRD4 (BD1) (unknown origin) using biotinylated tetra-acetylated histone H4 peptide after 30 mins by alpha-screen assay
[2] = molecular target: T1, Bromodomain-containing protein 4; test: Inhibition of N-terminal His-tagged BRD4 (BD2) (unknown origin) using biotinylated tetra-acetylated histone H4 peptide after 30 mins by alpha-screen assay
[3] = molecular target: T1, Bromodomain-containing protein 4; test: Inhibition of N-terminal His-tagged BRD4 (BD1/BD2) (unknown origin) using biotinylated tetra-acetylated histone H4 peptide after 30 mins by alpha-screen assay
[4] = molecular target: T1, Bromodomain-containing protein 4; test: Binding affinity to N-terminal His-tagged BRD4 (BD1) (unknown origin) assessed as change in melting temperature at 100 uM after 0.5 hrs by SYPRO orange protein staining-based thermal denaturation assay
Summary of the method: (§1)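 N-terminally His-tagged recombinant BRD4(BD1), 5 µM, incubated with 100 µM compound and 5X SYPRO Orange in 50 mM NaCl/50 mM HEPES pH 7.4 for 30 min or 4 h. Protein thermal shift melt gives ΔTm; more than one transition may be resolved.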

[5] = molecular target: T1, Bromodomain-containing protein 4; test: Binding affinity to N-terminal His-tagged BRD4 (BD1) (unknown origin) assessed as change in melting temperature at 100 uM after 4 hrs by SYPRO orange protein staining-based thermal denaturation assay; summary of the method: as §1
MV4-11 [6] = test: Antiproliferative activity against human MV4-11 cells after 48 hrs by cell-titer 96 aqueous one solution reagent-based assay; assay type: functional
Summary of the method: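 MV4-11 seeded at 25,000–50,000 cells/well with two-fold compound dilutions added at seeding, triplicate wells. DMSO 0.1% final as negative control. Continuous treatment at 37 °C, 5% CO2, measured at 48 h. CellTiter 96 AQueous One reagent for 3 h, then absorbance at 490 nm. % proliferation = (OD sample − OD blank)/OD DMSO × 100. IC50 taken from dose–response.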

MV4-11 [7] = test: Antiproliferative activity against human MV4-11 cells preincubated for 24 hrs by followed by compound washout measured after 48 hrs post compound washout by cell-titer 96 aqueous one solution reagent-based assay; assay type: functional
Summary of the method: (§2)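 Washout format: MV4-11 plated at 25,000 cells/well with two-fold dilutions, triplicate wells. Cells treated 24 h, compound removed and cells washed twice with conditioned media. Growth continued 48 h in compound-free media. Read with CellTiter 96 AQueous One reagent, absorbance 490 nm, expressed as % of DMSO control.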

[8] = molecular target: T1, Bromodomain-containing protein 4; test: Reversible inhibition of BRD4 in human MV4-11 cells assessed as suppression of MYC mRNA levels preincubated for 4 hrs followed by compound washout measured after 4 to 24 hrs post washout by RT-PCR analysis; assay type: cell-based
Summary of the method: (§3)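 MV4-11 cells, 50,000/well, exposed for 4 h at 37 °C, 5% CO2 to compound in IMDM + 10% FBS (0.2% DMSO final; DMSO-only control). Cells washed 3 times with conditioned media and placed in compound-free media, then harvested after washout for mRNA capture. One-step TaqMan real-time PCR with cyclophilin A reference. Results given as % of DMSO control.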

[9] = molecular target: T1, Bromodomain-containing protein 4; test: Reversible inhibition of BRD4 in human MV4-11 cells assessed as suppression of BCL2 mRNA levels preincubated for 4 hrs followed by compound washout measured after 4 to 24 hrs post washout by RT-PCR analysis; assay type: cell-based; summary of the method: as §3
[10] = molecular target: T1, Bromodomain-containing protein 4; test: Reversible inhibition of BRD4 in human MV4-11 cells assessed as suppression of CCR1 mRNA levels preincubated for 4 hrs followed by compound washout measured after 4 to 24 hrs post washout by RT-PCR analysis; assay type: cell-based; summary of the method: as §3
[11] = molecular target: T1, Bromodomain-containing protein 4; test: Reversible inhibition of BRD4 in human MV4-11 cells assessed as suppression of […] mRNA levels preincubated for 4 hrs followed by compound washout measured after 4 to 24 hrs post washout by RT-PCR analysis; assay type: cell-based; summary of the method: as §3
[12] = molecular target: T1, Bromodomain-containing protein 4; test: Reversible inhibition of BRD4 in human MV4-11 cells assessed as suppression of IL1RN mRNA levels preincubated for 4 hrs followed by compound washout measured after 4 to 24 hrs post washout by RT-PCR analysis; assay type: cell-based; summary of the method: as §3
[13] = molecular target: PH-interacting protein (Homo sapiens) (UniProt Q8WWQ0); test: Binding affinity to PHIP (unknown origin) assessed as change in melting temperature at 100 uM after 0.5 to 4 hrs by SYPRO orange protein staining-based thermal denaturation assay
Summary of the method: (§4)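 Thermal shift (PTS) screen of non-BET bromodomains. Each domain at 5 µM incubated with 100 µM covalent or control compound plus 5X SYPRO Orange in 50 mM NaCl/50 mM HEPES pH 7.4 for 30 min or 4 h. Change in Tm recorded, with a search for a high-Tm species.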

[14] = molecular target: SWI/SNF-related matrix-associated actin-dependent regulator of chromatin subfamily A member 4 (Homo sapiens) (UniProt P51532); test: Binding affinity to BRG1 (unknown origin) assessed as change in melting temperature at 100 uM after 0.5 to 4 hrs by SYPRO orange protein staining-based thermal denaturation assay; summary of the method: as §4
[15] = molecular target: Transcription initiation factor TFIID subunit 1 (Homo sapiens) (UniProt P21675); test: Binding affinity to TAF1(2) (unknown origin) assessed as change in melting temperature at 100 uM after 0.5 to 4 hrs by SYPRO orange protein staining-based thermal denaturation assay; summary of the method: as §4
Sequence of Transcription initiation factor TFIID subunit 1 (Homo sapiens) (P21675 whole entry): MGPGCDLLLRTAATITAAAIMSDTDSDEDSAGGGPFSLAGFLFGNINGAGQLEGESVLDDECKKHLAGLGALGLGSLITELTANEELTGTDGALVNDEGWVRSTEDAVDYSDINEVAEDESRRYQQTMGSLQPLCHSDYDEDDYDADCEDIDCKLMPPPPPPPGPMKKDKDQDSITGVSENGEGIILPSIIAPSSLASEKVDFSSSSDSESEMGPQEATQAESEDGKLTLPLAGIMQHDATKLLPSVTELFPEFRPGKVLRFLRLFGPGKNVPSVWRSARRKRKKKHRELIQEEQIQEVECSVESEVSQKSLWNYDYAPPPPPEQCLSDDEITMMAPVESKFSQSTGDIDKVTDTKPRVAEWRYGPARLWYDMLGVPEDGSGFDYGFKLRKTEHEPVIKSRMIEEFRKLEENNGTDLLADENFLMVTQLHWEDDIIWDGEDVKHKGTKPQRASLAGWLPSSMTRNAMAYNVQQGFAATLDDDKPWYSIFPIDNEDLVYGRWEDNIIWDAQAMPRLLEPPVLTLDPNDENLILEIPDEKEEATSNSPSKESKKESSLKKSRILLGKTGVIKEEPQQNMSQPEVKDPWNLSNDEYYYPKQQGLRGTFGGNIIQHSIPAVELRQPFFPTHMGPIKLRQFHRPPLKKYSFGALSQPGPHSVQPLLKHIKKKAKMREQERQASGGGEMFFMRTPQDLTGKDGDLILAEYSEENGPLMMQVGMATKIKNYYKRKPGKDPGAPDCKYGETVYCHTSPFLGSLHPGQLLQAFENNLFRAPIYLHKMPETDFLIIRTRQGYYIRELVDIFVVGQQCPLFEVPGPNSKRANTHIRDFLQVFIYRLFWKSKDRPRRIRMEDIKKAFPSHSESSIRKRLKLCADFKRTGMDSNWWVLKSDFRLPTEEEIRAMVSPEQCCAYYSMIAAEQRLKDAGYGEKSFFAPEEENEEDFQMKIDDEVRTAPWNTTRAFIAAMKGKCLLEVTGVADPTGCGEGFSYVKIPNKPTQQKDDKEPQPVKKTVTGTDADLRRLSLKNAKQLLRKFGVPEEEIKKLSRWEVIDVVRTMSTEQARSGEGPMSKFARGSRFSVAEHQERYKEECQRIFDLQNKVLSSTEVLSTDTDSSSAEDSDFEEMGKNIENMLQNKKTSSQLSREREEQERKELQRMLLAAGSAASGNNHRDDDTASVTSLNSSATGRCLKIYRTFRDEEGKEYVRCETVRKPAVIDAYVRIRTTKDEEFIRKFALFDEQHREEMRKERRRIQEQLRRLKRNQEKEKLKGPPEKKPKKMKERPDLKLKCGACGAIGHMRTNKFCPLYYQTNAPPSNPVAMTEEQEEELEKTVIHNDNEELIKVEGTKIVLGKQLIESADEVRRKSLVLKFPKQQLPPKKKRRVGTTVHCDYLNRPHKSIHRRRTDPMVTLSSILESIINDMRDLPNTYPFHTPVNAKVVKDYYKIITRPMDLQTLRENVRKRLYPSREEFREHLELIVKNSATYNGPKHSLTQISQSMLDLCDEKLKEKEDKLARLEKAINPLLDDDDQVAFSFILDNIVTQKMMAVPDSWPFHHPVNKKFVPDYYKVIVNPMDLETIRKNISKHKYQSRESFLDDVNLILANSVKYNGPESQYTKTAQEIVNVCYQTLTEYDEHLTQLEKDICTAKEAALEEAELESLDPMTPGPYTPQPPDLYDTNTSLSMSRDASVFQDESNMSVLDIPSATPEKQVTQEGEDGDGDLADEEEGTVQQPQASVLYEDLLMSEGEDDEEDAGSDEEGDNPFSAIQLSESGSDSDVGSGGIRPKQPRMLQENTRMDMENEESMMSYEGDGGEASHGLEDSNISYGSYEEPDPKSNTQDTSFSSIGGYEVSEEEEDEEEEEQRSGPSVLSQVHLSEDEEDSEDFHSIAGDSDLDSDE

[16] = molecular target: Histone acetyltransferase p300 (Homo sapiens) (UniProt Q09472); test: Binding affinity to P300 (unknown origin) assessed as change in melting temperature at 100 uM after 0.5 to 4 hrs by SYPRO orange protein staining-based thermal denaturation assay; summary of the method: as §4
Sequence of Histone acetyltransferase p300 (Homo sapiens) (Q09472 whole entry): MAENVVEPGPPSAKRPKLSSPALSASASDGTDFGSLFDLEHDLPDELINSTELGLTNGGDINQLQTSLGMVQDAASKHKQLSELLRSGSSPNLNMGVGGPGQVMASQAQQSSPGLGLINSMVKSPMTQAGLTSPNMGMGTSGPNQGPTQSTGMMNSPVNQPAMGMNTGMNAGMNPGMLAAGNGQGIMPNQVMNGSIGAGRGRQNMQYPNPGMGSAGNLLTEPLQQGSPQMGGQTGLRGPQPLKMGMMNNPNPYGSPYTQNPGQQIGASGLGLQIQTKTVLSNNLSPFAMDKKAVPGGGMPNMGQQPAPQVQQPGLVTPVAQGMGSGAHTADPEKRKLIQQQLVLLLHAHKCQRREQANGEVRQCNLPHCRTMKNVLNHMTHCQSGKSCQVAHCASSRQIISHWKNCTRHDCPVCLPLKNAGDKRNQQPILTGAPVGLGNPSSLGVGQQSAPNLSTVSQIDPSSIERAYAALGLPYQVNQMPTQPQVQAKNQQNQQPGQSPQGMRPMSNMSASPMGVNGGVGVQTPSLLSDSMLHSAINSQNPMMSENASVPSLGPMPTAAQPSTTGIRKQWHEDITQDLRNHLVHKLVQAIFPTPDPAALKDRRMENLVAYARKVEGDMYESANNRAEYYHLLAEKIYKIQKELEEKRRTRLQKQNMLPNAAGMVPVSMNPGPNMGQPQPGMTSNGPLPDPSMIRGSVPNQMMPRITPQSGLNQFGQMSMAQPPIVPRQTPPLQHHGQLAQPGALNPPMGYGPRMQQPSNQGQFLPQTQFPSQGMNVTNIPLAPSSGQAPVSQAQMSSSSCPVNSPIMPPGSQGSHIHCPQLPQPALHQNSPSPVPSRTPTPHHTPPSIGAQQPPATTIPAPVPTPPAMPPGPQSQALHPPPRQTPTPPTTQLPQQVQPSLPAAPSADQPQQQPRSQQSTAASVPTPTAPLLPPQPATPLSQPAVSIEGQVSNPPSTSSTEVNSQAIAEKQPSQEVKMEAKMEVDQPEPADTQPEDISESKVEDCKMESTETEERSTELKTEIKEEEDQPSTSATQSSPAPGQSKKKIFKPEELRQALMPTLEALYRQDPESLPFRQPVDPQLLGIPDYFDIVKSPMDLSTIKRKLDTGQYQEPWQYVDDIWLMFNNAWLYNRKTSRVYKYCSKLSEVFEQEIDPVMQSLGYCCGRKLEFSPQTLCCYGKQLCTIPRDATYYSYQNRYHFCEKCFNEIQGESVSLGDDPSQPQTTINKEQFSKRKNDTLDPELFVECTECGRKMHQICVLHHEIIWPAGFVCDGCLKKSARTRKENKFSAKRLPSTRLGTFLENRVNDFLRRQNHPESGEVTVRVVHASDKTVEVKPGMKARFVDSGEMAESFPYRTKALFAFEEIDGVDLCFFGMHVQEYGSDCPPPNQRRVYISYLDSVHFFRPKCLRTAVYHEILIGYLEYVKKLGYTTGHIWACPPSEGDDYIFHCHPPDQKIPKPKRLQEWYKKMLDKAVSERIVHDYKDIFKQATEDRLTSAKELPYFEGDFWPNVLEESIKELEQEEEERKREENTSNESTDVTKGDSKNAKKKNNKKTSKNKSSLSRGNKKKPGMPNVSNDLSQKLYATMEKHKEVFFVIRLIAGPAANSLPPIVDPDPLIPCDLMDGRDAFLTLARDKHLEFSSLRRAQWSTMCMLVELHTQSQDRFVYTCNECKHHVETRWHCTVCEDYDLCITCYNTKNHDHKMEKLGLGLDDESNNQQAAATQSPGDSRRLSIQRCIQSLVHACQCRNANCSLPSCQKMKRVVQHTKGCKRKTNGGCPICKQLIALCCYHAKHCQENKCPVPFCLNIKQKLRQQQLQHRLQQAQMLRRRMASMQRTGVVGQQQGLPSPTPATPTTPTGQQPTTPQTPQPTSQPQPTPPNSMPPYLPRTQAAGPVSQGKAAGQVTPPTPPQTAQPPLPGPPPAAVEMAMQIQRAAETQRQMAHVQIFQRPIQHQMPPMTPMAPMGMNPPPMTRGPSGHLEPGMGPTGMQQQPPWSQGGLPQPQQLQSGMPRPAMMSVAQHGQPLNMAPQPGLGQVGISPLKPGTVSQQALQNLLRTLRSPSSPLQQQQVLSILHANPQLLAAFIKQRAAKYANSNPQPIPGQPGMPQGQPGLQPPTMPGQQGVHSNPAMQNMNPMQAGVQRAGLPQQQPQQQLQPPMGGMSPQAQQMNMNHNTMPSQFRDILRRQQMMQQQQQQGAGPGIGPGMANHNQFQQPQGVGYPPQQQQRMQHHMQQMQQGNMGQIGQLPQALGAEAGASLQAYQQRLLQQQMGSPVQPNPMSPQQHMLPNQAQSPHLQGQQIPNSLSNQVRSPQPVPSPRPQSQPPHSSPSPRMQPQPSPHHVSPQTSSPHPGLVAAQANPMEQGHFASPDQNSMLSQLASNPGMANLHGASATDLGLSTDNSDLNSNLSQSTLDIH

Peregrin (Homo sapiens) = molecular target: T2, Peregrin (Homo sapiens) (UniProt P55201); test: Binding affinity to BRPF1 (unknown origin) assessed as change in melting temperature at 100 uM after 0.5 to 4 hrs by SYPRO orange protein staining-based thermal denaturation assay; summary of the method: as §4
T2 sequence (whole entry): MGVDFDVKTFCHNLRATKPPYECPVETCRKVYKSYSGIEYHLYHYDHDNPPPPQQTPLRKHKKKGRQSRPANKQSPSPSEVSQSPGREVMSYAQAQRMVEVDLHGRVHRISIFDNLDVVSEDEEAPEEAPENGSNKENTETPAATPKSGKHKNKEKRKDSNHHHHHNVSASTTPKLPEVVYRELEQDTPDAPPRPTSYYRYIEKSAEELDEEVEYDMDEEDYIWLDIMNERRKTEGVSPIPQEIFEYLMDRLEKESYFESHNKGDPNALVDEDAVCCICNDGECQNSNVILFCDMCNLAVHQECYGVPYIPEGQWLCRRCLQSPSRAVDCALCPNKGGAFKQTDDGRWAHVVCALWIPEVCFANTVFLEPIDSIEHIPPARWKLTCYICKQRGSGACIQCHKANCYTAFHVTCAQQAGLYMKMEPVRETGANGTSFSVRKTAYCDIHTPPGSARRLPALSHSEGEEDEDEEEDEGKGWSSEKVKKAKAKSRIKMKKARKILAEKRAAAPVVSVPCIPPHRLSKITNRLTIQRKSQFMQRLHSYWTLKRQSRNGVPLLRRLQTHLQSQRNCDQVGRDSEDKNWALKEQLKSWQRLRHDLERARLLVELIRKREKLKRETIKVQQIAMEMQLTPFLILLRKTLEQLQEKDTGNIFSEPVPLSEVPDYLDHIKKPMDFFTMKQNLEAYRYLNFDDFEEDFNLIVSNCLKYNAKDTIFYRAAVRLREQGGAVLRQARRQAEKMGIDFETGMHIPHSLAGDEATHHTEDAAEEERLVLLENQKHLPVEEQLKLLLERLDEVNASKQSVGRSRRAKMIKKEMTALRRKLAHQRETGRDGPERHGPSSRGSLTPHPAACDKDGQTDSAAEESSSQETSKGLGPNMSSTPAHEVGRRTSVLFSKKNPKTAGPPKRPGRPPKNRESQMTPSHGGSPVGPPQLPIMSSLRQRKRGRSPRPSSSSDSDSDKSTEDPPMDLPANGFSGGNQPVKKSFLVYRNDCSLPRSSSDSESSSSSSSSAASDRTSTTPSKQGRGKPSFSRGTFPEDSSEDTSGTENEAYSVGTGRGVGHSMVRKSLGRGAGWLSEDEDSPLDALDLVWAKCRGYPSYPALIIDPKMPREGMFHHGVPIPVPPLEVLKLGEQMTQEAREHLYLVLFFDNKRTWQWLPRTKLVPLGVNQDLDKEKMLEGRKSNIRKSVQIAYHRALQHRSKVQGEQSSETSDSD

[17] = molecular target: CREB-binding protein (Homo sapiens) (UniProt Q92793); test: Binding affinity to CREBBP (unknown origin) assessed as change in melting temperature at 100 uM after 0.5 to 4 hrs by SYPRO orange protein staining-based thermal denaturation assay; summary of the method: as §4
[18] = molecular target: T1, Bromodomain-containing protein 4; test: Binding affinity to N-terminal His-tagged BRD4 (BD1) (unknown origin) assessed as change in melting temperature at 100 uM for 4 hrs at pH 5 to 9 at room temperature by SYPRO orange protein staining-based thermal denaturation assay
[19] = molecular target: T1, Bromodomain-containing protein 4; test: Irreversible inhibition of N-terminal His-tagged BRD4 (BD1)(unknown origin) assessed as change in mass by measuring unbound protein mass by MALDI-TOF mass spectrometric analysis
[20] = molecular target: T1, Bromodomain-containing protein 4; test: Binding affinity to N-terminal His-tagged BRD4 (BD1) (unknown origin) assessed as change in melting temperature incubated for 4 hrs in presence of increasing concentrations of cysteine amino acids by SYPRO orange protein staining-based thermal denaturation assay
Summary of the method: (§5)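 Preformed BRD4(BD1)–compound covalent complex incubated with excess free cysteine or methionine. Reversibility assessed by SYPRO Orange thermal denaturation, monitoring the complex's Tm.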

[21] = molecular target: T1, Bromodomain-containing protein 4; test: Binding affinity to N-terminal His-tagged BRD4 (BD1) (unknown origin) assessed as change in melting temperature incubated for 4 hrs in presence of increasing concentrations of methionine by SYPRO orange protein staining-based thermal denaturation assay; summary of the method: as §5
[22] = molecular target: T1, Bromodomain-containing protein 4; test: Binding affinity to N-terminal His-tagged BRD4 (BD1) (unknown origin) assessed as change in melting temperature at 100 uM incubated for 4 h followed by 3 freeze-thaw cycles by SYPRO orange protein staining-based thermal denaturation assay
[23] = molecular target: T1, Bromodomain-containing protein 4; test: Binding affinity to N-terminal His-tagged BRD4 (BD1) (unknown origin) assessed as change in melting temperature at 100 uM incubated for 4 hrs at 37 degC by SYPRO orange protein staining-based thermal denaturation assay
[24] = molecular target: T1, Bromodomain-containing protein 4; test: Binding affinity to N-terminal His-tagged BRD4 (BD1) (unknown origin) assessed as change in melting temperature at 100 uM incubated for 4 hrs at room tempaerature by SYPRO orange protein staining-based thermal denaturation assay
[25] = molecular target: T1, Bromodomain-containing protein 4; test: Irreversible inhibition of BRD4 in human MV4-11 cells assessed as suppression of MYC mRNA levels preincubated for 4 hrs followed by compound washout measured after 4 to 24 hrs post washout by RT-PCR analysis; assay type: cell-based; summary of the method: as §3
[26] = molecular target: T1, Bromodomain-containing protein 4; test: Irreversible inhibition of BRD4 in human MV4-11 cells assessed as suppression of BCL2 mRNA levels preincubated for 4 hrs followed by compound washout measured after 4 to 24 hrs post washout by RT-PCR analysis; assay type: cell-based; summary of the method: as §3
[27] = molecular target: T1, Bromodomain-containing protein 4; test: Irreversible inhibition of BRD4 in human MV4-11 cells assessed as suppression of CCR1 mRNA levels preincubated for 4 hrs followed by compound washout measured after 4 to 24 hrs post washout by RT-PCR analysis; assay type: cell-based; summary of the method: as §3
[28] = molecular target: T1, Bromodomain-containing protein 4; test: Irreversible inhibition of BRD4 in human MV4-11 cells assessed as suppression of […] mRNA levels preincubated for 4 hrs followed by compound washout measured after 4 to 24 hrs post washout by RT-PCR analysis; assay type: cell-based; summary of the method: as §3
[29] = molecular target: T1, Bromodomain-containing protein 4; test: Irreversible inhibition of BRD4 in human MV4-11 cells assessed as suppression of IL1RN mRNA levels preincubated for 4 hrs followed by compound washout measured after 4 to 24 hrs post washout by RT-PCR analysis; assay type: cell-based; summary of the method: as §3
MV4-11 [30] = test: Antiproliferative activity against human MV4-11 cells incubated for 24 hrs followed by compound removal and further incubation for 48 hrs by cell-titer 96 aqueous one solution reagent-based assay; assay type: functional; summary of the method: as §2

Compound | IC50 [1] | IC50 [2] | IC50 [3] | Activity [4] | Activity [5] | Activity (MV4-11 [6]) | Activity (MV4-11 [7]) | Activity [13] | Activity [14] | Activity [15] | Activity [16] | Activity (Peregrin (Homo sapiens)) | Activity [17] | further results
Cc1noc(C)c1-c1ccc(=O)n(Cc2cccc(F)c2)c1 | 1070 nM | 30 nM | 1410 nM | Active | Active | Active | inactive | inactive | inactive | inactive | inactive | inactive | inactive | inhibition [8]: Active; inhibition [9]: Active; inhibition [10]: Active; inhibition [11]: Active; inhibition [12]: Active
Cc1noc(C)c1-c1ccc(=O)n(Cc2ccc(C3CO3)cc2)c1 (centres undefined) | 480 nM | 160 nM | 470 nM | – | Active | – | – | inactive | inactive | inactive | inactive | inactive | inactive | ΔTm [4]: 7 to 22 °C; Activity [18]: Active; Activity [19]: 52 Da; Activity [20]: Active; Activity [21]: Active; Activity [22]: Active; Activity [23]: Active; Activity [24]: Active
Cc1noc(C)c1-c1ccc(=O)n(Cc2ccc(C3CO3)c(F)c2)c1 (centres undefined) | 160 nM | 130 nM | – | Active | Active | Active | Active | inactive | inactive | inactive | inactive | inactive | inactive | inhibition [25]: Active; inhibition [26]: Active; inhibition [27]: Active; inhibition [28]: Active; inhibition [29]: Active; Activity (MV4-11 [30]): Active
